Assay results taken from article PMC4589464 (Hepatology (Baltimore, Md.), 2015).
Structures can show the parent of a compound that is named as a salt. Where two headings read alike, the source gives them in different places.

How the values were obtained:
HBVADV-R^A181T/N236T = assay: Southern blot assay, Huh-7 cells transfected with ADV-resistant HBV plasmid; assay type: cell-based; settings: Hepatitis B virus, Huh-7, read-out: IC50 against HBVADV-R^A181T/N236T
How it was run: (§1)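 Huh-7 cells were transfected with the HBV variant-containing plasmid and cultured with a range of test compound concentrations. Core-associated HBV DNA was extracted and detected by Southern blot hybridization. IC50 was calculated from the change in signal density, generally averaged over two experiments. The fold change was taken relative to the IC50 against wild-type HBV plasmid.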

HIV-2 strains = assay: Activity against HIV-2 strains; assay type: cell-based; settings: Table S1
HBV [1] = system: HBV
[2] = Serum human albumin and body weight monitoring of treated HBV-infected mice; assay type: in vivo; settings: 0.02 mg/kg/day
HBV^WT [3] = assay: Southern blot assay, Huh-7 cells transfected with pHBV^WT; assay type: cell-based; settings: Hepatitis B virus
HBV [4] = assay: microbe, parasite or virus in culture; settings: Hepatitis B virus, HepG2 2.2.15, 288 h, read-out: IC50 against Anti-HBV
HepG2 cells = assay type: cell-based; settings: up to 100 μM
HIV-1NL4-3 [5] = system: HIV-1NL4-3
[6] = system: HBVETV-R^L180M/S202G/M204V; assay: Southern blot assay, Huh-7 cells transfected with ETV-resistant HBV plasmid; assay type: cell-based; settings: Hepatitis B virus, Huh-7, read-out: IC50 against HBVETV-R^L180M/S202G/M204V
How it was run: as §1

in vitro = assay type: cell-based; settings: human
HBV^WT [7] = assay: HBV^WT viremia in hu-liver-chimeric-uPA+/+/SCID+/+ mice; assay type: in vivo; settings: 0.02 mg/kg/day oral, 14 days
[8] = system: HBVETV-R^L180M/S202G/M204V; assay: HBVETV-R viremia in hu-liver-chimeric-uPA+/+/SCID+/+ mice; assay type: in vivo
How it was run: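 Human-liver-chimeric uPA+/+/SCID+/+ mice (SCID, uPA-transgenic, liver partly repopulated with human hepatocytes) were inoculated with the HBV variant. Dosing began 8 weeks later, once daily at 0.02 mg/kg/day for 14 days. Serum viremia was followed as log10 copies/ml change from baseline, along with serum human albumin and body weight per mouse. Livers were examined histologically at the end of dosing.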

[9] = Cytotoxicity in MT-4 cells; assay type: cell-based; settings: human
HBV^WT [10] = settings: read-out: IC50 against HBV^WT; Southern blotting assay; cited from earlier work
HIV-1 = settings: read-out: in vitro anti-HIV-1 IC90 concentration; cited from earlier work
[11] = intraperitoneal administration 20 mg/kg; cited from earlier work
HIV-1NL4-3 [12] = assay: microbe, parasite or virus in culture; settings: Human immunodeficiency virus 1, MT4, read-out: IC50 against Anti-HIV-1

| Structure (SMILES) | S.I. with Anti-HBV (CC50/IC50) (HBV [1]; HepG2 2.2.15 cells) | IC50 (HBV [4]) | S.I. with Anti-HIV-1 (CC50/IC50) (HIV-1NL4-3 [5]; MT-4 cells) | CC50 (in vitro) | CC50 [9] | other results |
| --- | --- | --- | --- | --- | --- | --- |
| N#C[C@]1(CO)O[C@@H](n2cnc3c(N)nc(N)nc32)C[C@@H]1O [CAdA, 4′-C-cyano-2-amino-2′-deoxyadenosine] | 9,500 | 0.0004 ± 0.0002 µM | 8,750 | 3.8 ± 1 µM | 3.5 ± 1.2 µM | IC50 (HBVADV-R^A181T/N236T): 0.09 ± 0.07 µM; activity against HIV-2 strains (HIV-2 strains): potent activity against HIV-2 strains; serum human albumin (h-albumin) levels ([2]; HBV^WT-infected mice): moderately decreased h-albumin levels; body weights ([2]; treated mice, 14 days): no significant difference in body weights; IC50 (HBV^WT [3]; Huh-7, read-out: IC50 against HBV^WT): 0.007 ± 0.01 µM; IC50 (HBV^WT [3]; Huh-7, read-out: IC50 against HBV^WT (Southern blot)): 0.0072 µM; mtDNA synthesis / mtDNA levels (HepG2 cells; 12 days culture, real-time mtDNA-PCR): significantly lowered the levels of mtDNA; L-lactate levels in culture medium (HepG2 cells; 12 days culture): severely lowered the levels of L-lactate and viable cell numbers; viable cell numbers (MTT assay) (HepG2 cells; day 5 of culture): severely lowered the levels of L-lactate and viable cell numbers; IC50 [6]: 0.07 ± 0.01 µM; effect on HBV^WT viremia (HBV^WT [7]): significantly blocked the replication of HBV; greatest magnitude of serum HBV-DNA level reduction (HBV^WT [7]; HBV^WT-infected mice): -2.9 log10 copies/ml; effect on HBVETV-R^L180M/S202G/M204V viremia ([8]; 0.02 mg/kg/day oral once daily, 14 days): significant level of viremia reduction by day 7; greatest magnitude of viremia reduction ([8]; HBVETV-R-infected mice, 0.02 mg/kg/day oral, 14 days, average of two mice): -1.4 log10 copies/ml; difference in viremia reduction magnitude between HBV^WT and HBVETV-R^L180M/S202G/M204V ([8]; mouse model): 30 fold |
| CC(C)(C)C(=O)OCOP(=O)(COCCn1cnc2c(N)ncnc21)OCOC(=O)C(C)(C)C [ADV, adefovir dipivoxil] | > 500 | 0.2 ± 0.08 µM | 21 | > 100 µM | 5.1 ± 1 µM | IC50 (HBVADV-R^A181T/N236T): 39.5 ± 13.3 µM; IC50 [6]: 36.4 ± 23.5 µM; IC50 (HBV^WT [10]): 7.7 µM |
| C#C[C@]1(CO)O[C@@H](n2cnc3c(N)nc(F)nc32)C[C@@H]1O [EFdA, 4′-ethynyl-2-fluoro-2′-deoxyadenosine] | > 630 | 0.16 ± 0.03 µM | 64,000 | > 100 µM | 19.2 ± 5.9 µM | IC90 (HIV-1): ~0.005 µM; maximal concentration [11]: 4 µg/mL; time of maximal concentration [11]: 30 min |
| Cc1cn([C@@H]2C[C@@H](O)[C@H](CO)O2)c(=O)[nH]c1=O [LdT, telbivudine] | > 14,000 | 0.007 ± 0.001 µM | – | > 100 µM | > 100 µM | – |
| C#C[C@@]1(CO)C=C[C@H](n2cc(C)c(=O)[nH]c2=O)O1 [Ed4T, 2′,3′-didehydro-3′-deoxy-4′-ethynylthymidine] | – | > 100 µM | > 380 | > 100 µM | > 100 µM | – |
| Nc1nc(=O)n([C@@H]2CS[C@H](CO)O2)cc1F [FTC, emtricitabine] | – | 0.02 ± 0.01 µM | – | > 100 µM | > 100 µM | S.I. with Anti-HBV (CC50/IC50) (HBV [1]): > 5,000; S.I. with Anti-HIV-1 (CC50/IC50) (HIV-1NL4-3 [5]): > 430; IC50 (HIV-1NL4-3 [12]): 0.23 ± 0.1 µM |
| CC(C)OC(=O)OCOP(=O)(CO[C@H](C)Cn1cnc2c(N)ncnc21)OCOC(=O)OC(C)C [TDF, tenofovir disoproxil fumarate] | > 2,500 | 0.04 ± 0.01 µM | 70 | > 100 µM | – | CC50 ([9]; MT-4 cells): 40.4 ± 11.3 µM |
| OC[C@@H]1CC[C@H](n2cnc3c(O)ncnc32)O1 [ddI, 2′,3′-dideoxyinosine] | – | 3.7 ± 0.7 µM | – | > 100 µM | > 100 µM | – |
